The source of these data is ChEMBL document CHEMBL1129793, “Quantitative structure-activity relationships for the in vitro antimycobacterial activity of pyrazinoic acid esters” (J Med Chem, 1996).

Series [1] can be described thus: T1/2 in equine serum. The following applies: horse. Format: ADME, organism-based, Equus caballus. In short, it runs like this:
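Ester from a 1 mg/mL stock was mixed with 5% aqueous equine serum in 0.01 M KH2PO4, pH 7.2. Remaining ester was measured by isocratic reverse-phase HPLC (80% acetonitrile/20% 0.1 M sodium acetate, pH 5.0), with UV detection at 265 nm against a standard curve. Half-life is the time to 50% conversion to the acid.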

Series [2] is described as follows: Partition coefficient (logP). Format: physicochemical. Conditions: octanol/water.
The subject of series [3] is Mycobacterium avium. As to the kind of experiment: In vitro activity against Mycobacterium avium (MAC-101). Format: functional. In short, it runs like this:
(§1)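 Broth macrodilution MIC. Cultures were grown in modified Middlebrook 7H10 broth (agar and malachite green omitted) with 10% OADC and 0.05% Tween 80, shaken at 37 °C for 3 days, then diluted in 7H10 broth to 1 Klett unit/mL. Test agents were dissolved in water or DMSO and filter-sterilised, then serially diluted 2-fold in 7H10 broth at pH 5.8. Tubes were shaken at 37 °C for 7–10 days, with a drug-free control. MIC was the lowest concentration with no visible turbidity, expressed in mmol/L.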

In series [4] the test system is Mycobacterium tuberculosis. As to the kind of experiment: In vitro activity against Mycobacterium tuberculosis (ATCC 35801). Type of series: functional. In short, it runs like this: as §1
For series [5], the system named is Mycobacterium kansasii. Kind of series: in vitro activity against Mycobacterium kansasii (SWK). Type of series: functional. In short, it runs like this: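 M. kansasii clinical isolate SWK was grown 3 days at 37 °C with shaking in modified Middlebrook 7H10 broth with 10% OADC and 0.05% Tween 80, then diluted. It was tested in serial 2-fold dilutions in 7H10 broth at pH 5.8, shaken at 37 °C for 7–10 days, with a drug-free control. MIC was the lowest concentration giving no visible turbidity, expressed in mmol/L.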

The subject of series [6] is Mycobacterium avium. As to the kind of experiment: In vitro activity against Mycobacterium avium (ATCC 49601). Format: functional. In short, it runs like this: as §1
Series [7] deals with Mycobacterium tuberculosis. Kind of series: In vitro activity against Mycobacterium tuberculosis (ATCC 27294). Type of series: functional. In short, it runs like this: as §1
Series [8] relates to Mycobacterium tuberculosis. As to the kind of experiment: In vitro activity against Mycobacterium tuberculosis (ATCC 35828). Format: functional. In short, it runs like this: as §1

Each structure is given as a SMILES string.

`CCCCCCCCCCOC(=O)c1cnc(Cl)cn1` registered a half-life in series [1] of 1.9 min. Moreover, the log partition coefficient (logP) in series [2] was found to be 5.48. Also, the “Log 1/MMIC” value in series [3] was 0.97; in series [4], 3.077; in series [5], 2.776; in series [6], 1.271.
Take `CCCCCCC(C)(CCCCC)OC(=O)c1cnc(Cl)cn1` (configuration not stated): in series [1], the half-life was 1410 min. The same compound gave a log partition coefficient (logP) in series [2] of 6.45. Also, the “Log 1/MMIC” value is given as 0.726 in series [3]; 2.232 in series [7]; 1.329 in series [8]; 1.63 in series [5]; 0.726 in series [6].
`CCCCCCC(CCCCCC)OC(=O)c1cnc(Cl)cn1` displayed a half-life in series [1] of 60 min. Also, the log partition coefficient (logP) in series [2] is 7.04. The “Log 1/MMIC” value was 1.329 in series [3], 3.135 in series [7], 2.834 in series [5] and 0.726 in series [6].
`CCCCCCCC(C)(CCCC)OC(=O)c1cnc(Cl)cn1` (configuration not stated) came in with a half-life in series [1] of 600 min. The log partition coefficient (logP) in series [2] came to 6.44. The “Log 1/MMIC” value in series [3] amounted to 0.124; in series [7], 1.63; in series [4] it was 1.931; in series [5], 1.329; in series [6], 0.124.
`CCCCCCCCOC(=O)c1cnc(Cl)cn1` registered a half-life in series [1] of 1.3 min. For the same compound, the lipophilicity (logP) in series [2] is 4.48. The “Log 1/MMIC” value in series [3] came out at 1.228; in series [7], 3.654; in series [5], 3.955; in series [6], 1.228.
The compound `CCCCCOC(=O)c1cnc(Cl)cn1` yielded a half-life in series [1] of 3.2 min. This compound registered a logP in series [2] of 2.73. Also, the “Log 1/MMIC” value is recorded as 0.854 in series [3]; 3.581 in series [7]; 2.961 in series [4]; 3.262 in series [8]; 3.882 in series [5]; 0.854 in series [6].
Consider `CCOC(=O)c1cnc(Cl)cn1`, for which, in series [1], the half-life is 110 min. In addition, in series [2], the log partition coefficient (logP) is 1.19. Besides, the “Log 1/MMIC” value in series [3] stood at 0.164; in series [7] it was 2.271; in series [8], 1.067; in series [5], 1.97; in series [6], 0.164.
`CCCCCCC(C)OC(=O)c1cnc(Cl)cn1` (configuration not stated) had a half-life in series [1] of 28.2 min. In series [2], this compound returned a logP of 3.63. In addition, the “Log 1/MMIC” value was determined as 0.927 in series [3], 3.035 in series [5] and 0.927 in series [6].
In the case of `CCCCCCCCCCCC(C)OC(=O)c1cnc(Cl)cn1` (configuration not stated), in series [1], the half-life is 50 min. Moreover, in series [2], the lipophilicity (logP) was found to be 6.25. Further, the “Log 1/MMIC” value in series [3] stood at 0.124; in series [7], 2.232; in series [4] it was 2.834; in series [8] it was 2.834; in series [5], 3.754; in series [6] it was 1.027.
Compound `O=C(OCc1ccccc1)c1cnc(Cl)cn1` displayed a half-life in series [1] of 5 min. In series [2], the logP was determined as 2.39. Further, the “Log 1/MMIC” value in series [3] came to 1.493; in series [4], 2.697; in series [5] it was 2.396; in series [6] it was 1.794.
In turn, `CCCOC(=O)c1cnc(Cl)cn1` had a half-life in series [1] of 18.7 min. Moreover, the log partition coefficient (logP) in series [2] was 1.67. Besides, the “Log 1/MMIC” value is given as 1.098 in series [3]; 3.524 in series [7]; 3.825 in series [4]; 2.904 in series [5]; 1.098 in series [6].
`CCCCCCCOC(=O)c1cnc(Cl)cn1`: the half-life in series [1] amounted to 3.2 min. The logP in series [2] worked out at 3.87. Also, the “Log 1/MMIC” value is 1.506 in series [3], 3.631 in series [7], 3.932 in series [5] and 1.205 in series [6].
The compound `CCC(C)(CC)OC(=O)c1cnc(Cl)cn1` yielded a half-life in series [1] of 1020 min. Moreover, in series [2], the logP came to 2.74. Besides, the “Log 1/MMIC” value is recorded as -0.023 in series [3]; 1.482 in series [7]; 1.482 in series [4]; 1.783 in series [8]; 2.084 in series [5]; -0.023 in series [6].
